ChEMBL document CHEMBL4118021, “Studies of TAK1-centered polypharmacology with novel covalent TAK1 inhibitors” (Bioorg Med Chem, 2017)
Blank lines part the entries; values can stand above or below the molecule they belong to. The source made the active and inactive calls. The calls are words filed in the database; no cut-off is given here.

Columns and labels:
[1] = target: Serine/threonine-protein kinase TBK1 (Homo sapiens) (UniProt Q9UHD2); assay: Inhibition of TBK1 in human SKCO1 cells at 1 uM after 4 hrs using biotin labeled TGDLFAIKVFNNISFLRPVDVQMR probe by mass-spectrometric analysis relative to control; format: cell-based
[2] = target: TGF-beta receptor type-2 (Homo sapiens) (UniProt P37173); assay: Inhibition of human TGFBR2 (218 to 567 residues) expressed in bacterial expression system assessed as enzyme activity at 10 uM by KINOMEScan assay relative to control; design: scale not given: the % may be the effect or the level left
Procedure, shortened: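 In vitro ATP-site competition binding assay across a panel of 456 kinases, with compound tested at 1 and 10 μM.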

[3] = target: Long-chain-fatty-acid--CoA ligase 1 (Homo sapiens) (UniProt P33121); assay: Binding affinity to ACSL1 in human NCI-H358 cells at 1 uM by mass spectrometry based pull down assay; format: cell-based
Procedure, shortened: (§1)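 NCI-H23 or NCI-H358 cells were grown and lysed. Lysates were incubated overnight at 4 °C with 1 μM biotinylated covalent probe or DMSO, then pulled down on streptavidin beads. Proteins were run on polyacrylamide gels and stained with Coomassie. Bands were excised, digested and identified by mass spectrometry.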

[4] = target: DNA replication licensing factor MCM4 (Homo sapiens) (UniProt P33991); assay: Binding affinity to MCM4 in human NCI-H358 cells at 1 uM by mass spectrometry based pull down assay; format: cell-based
[5] = target: Aldehyde dehydrogenase family 3 member A2 (Homo sapiens) (UniProt P51648); assay: Binding affinity to ALDH3A2 in human NCI-H358 cells at 1 uM by mass spectrometry based pull down assay; format: cell-based
[6] = target: T1, 80S Ribosome (Homo sapiens) (UniProt P08865+P42677+P62753+P15880+P23396+P61247+P62701+P22090+P46782+P62081+P62241+P46781+P46783+P62280+P25398+P62277+P62263+P62841+P62244+P62249+P08708+P62269+P39019+P60866+P63220+P62266+P62847+P62851+P62854+P62979+P62857+P62273+P62861+P39023+P36578+P46777+Q02878+P18124+P62424+P62917+P32969+P27635+P62906+P62913+P30050+P26373+P40429+P50914+P61313+P18621+Q07020+Q02543+P84098+P46778+P35268+P62829+P62750+P83731+P61254+P61353+P46776+P46779+P47914+P62888+P62899+P62910+P49207+P42766+P18077+Q9Y3U8+P83881+P61927+P61513+P63173+P62891+P62945+P05388+P05386); assay: Binding affinity to RPS2 in human NCI-H358 cells at 1 uM by mass spectrometry based pull down assay; format: cell-based
[7] = target: Multifunctional protein CAD (Homo sapiens) (UniProt P27708); assay: Binding affinity to CAD in human NCI-H23 cells at 1 uM by mass spectrometry based pull down assay; format: cell-based
[8] = target: Src substrate cortactin (Homo sapiens) (UniProt Q14247); assay: Binding affinity to CTTN in human NCI-H358 cells at 1 uM by mass spectrometry based pull down assay; format: cell-based
[9] = target: Endothelial differentiation-related factor 1 (Homo sapiens) (UniProt O60869); assay: Binding affinity to EDF1 in human NCI-H23 cells at 1 uM by mass spectrometry based pull down assay; format: cell-based
[10] = target: Phosphoglycerate kinase 1 (Homo sapiens) (UniProt P00558); assay: Binding affinity to PGK1 in human NCI-H358 cells at 1 uM by mass spectrometry based pull down assay; format: cell-based
Filamin-B (Homo sapiens) = Filamin-B (Homo sapiens) (UniProt O75369); assay: Binding affinity to FLNB in human NCI-H358 cells at 1 uM by mass spectrometry based pull down assay; format: cell-based
[11] = target: Thymidylate kinase (Homo sapiens) (UniProt P23919); assay: Binding affinity to DTYMK in human NCI-H358 cells at 1 uM by mass spectrometry based pull down assay; format: cell-based
[12] = target: DNA replication licensing factor MCM6 (Homo sapiens) (UniProt Q14566); assay: Binding affinity to MCM6 in human NCI-H358 cells at 1 uM by mass spectrometry based pull down assay; format: cell-based
[13] = target: Adenylyltransferase and sulfurtransferase MOCS3 (Homo sapiens) (UniProt O95396); assay: Binding affinity to MOCS3 in human NCI-H23 cells at 1 uM by mass spectrometry based pull down assay; format: cell-based
[14] = target: Large ribosomal subunit protein bL12m (Homo sapiens) (UniProt P52815); assay: Binding affinity to MRPL12 in human NCI-H358 cells at 1 uM by mass spectrometry based pull down assay; format: cell-based
[15] = target: Acylamino-acid-releasing enzyme (Homo sapiens) (UniProt P13798); assay: Binding affinity to APEH in human NCI-H23 cells at 1 uM by mass spectrometry based pull down assay; format: cell-based
[16] = target: MAP kinase-activated protein kinase 5 (Homo sapiens) (UniProt Q8IW41); assay: Binding affinity to MAPKAPK5 in human NCI-H23 cells at 1 uM by mass spectrometry based pull down assay; format: cell-based
[17] = target: Acidic leucine-rich nuclear phosphoprotein 32 family member B (Homo sapiens) (UniProt Q92688); assay: Binding affinity to ANP32B in human NCI-H23 cells at 1 uM by mass spectrometry based pull down assay; format: cell-based
[18] = target: Thioredoxin-dependent peroxide reductase, mitochondrial (Homo sapiens) (UniProt P30048); assay: Binding affinity to PRDX3 in human NCI-H23 cells at 1 uM by mass spectrometry based pull down assay; format: cell-based
[19] = target: T1, 80S Ribosome (Homo sapiens); assay: Binding affinity to RPS5 in human NCI-H358 cells at 1 uM by mass spectrometry based pull down assay; format: cell-based
[20] = target: Tubulin alpha-4A chain (Homo sapiens) (UniProt P68366); assay: Binding affinity to TUBA4A in human NCI-H23 cells at 1 uM by mass spectrometry based pull down assay; format: cell-based
[21] = target: Ketosamine-3-kinase (Homo sapiens) (UniProt Q9HA64); assay: Binding affinity to FN3KRP in human NCI-H358 cells at 1 uM by mass spectrometry based pull down assay; format: cell-based
[22] = target: Alpha-2-HS-glycoprotein (Homo sapiens) (UniProt P02765); assay: Binding affinity to AHSG in human NCI-H358 cells at 1 uM by mass spectrometry based pull down assay; format: cell-based; procedure, shortened: as §1
[23] = target: Signal transducer and activator of transcription 1-alpha/beta (Homo sapiens) (UniProt P42224); assay: Binding affinity to STAT1 in human NCI-H358 cells at 1 uM by mass spectrometry based pull down assay; format: cell-based
[24] = target: Epithelial splicing regulatory protein 1 (Homo sapiens) (UniProt Q6NXG1); assay: Binding affinity to ESRP1 in human NCI-H358 cells at 1 uM by mass spectrometry based pull down assay; format: cell-based
Vinculin (Homo sapiens) = Vinculin (Homo sapiens) (UniProt P18206); assay: Binding affinity to VCL in human NCI-H358 cells at 1 uM by mass spectrometry based pull down assay; format: cell-based

Sequence of Alpha-2-HS-glycoprotein (Homo sapiens) (P02765 whole entry): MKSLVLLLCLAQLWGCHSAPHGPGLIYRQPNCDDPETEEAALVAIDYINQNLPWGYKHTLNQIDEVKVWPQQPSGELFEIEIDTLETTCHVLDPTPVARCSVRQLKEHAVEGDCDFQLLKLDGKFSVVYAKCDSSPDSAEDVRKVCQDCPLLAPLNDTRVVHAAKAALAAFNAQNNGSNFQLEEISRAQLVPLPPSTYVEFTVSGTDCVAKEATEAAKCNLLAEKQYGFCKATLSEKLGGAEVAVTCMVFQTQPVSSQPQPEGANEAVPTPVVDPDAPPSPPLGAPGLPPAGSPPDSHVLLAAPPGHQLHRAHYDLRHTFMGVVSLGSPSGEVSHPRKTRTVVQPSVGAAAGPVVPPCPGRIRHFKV
Sequence of Ketosamine-3-kinase (Homo sapiens) (Q9HA64 whole entry): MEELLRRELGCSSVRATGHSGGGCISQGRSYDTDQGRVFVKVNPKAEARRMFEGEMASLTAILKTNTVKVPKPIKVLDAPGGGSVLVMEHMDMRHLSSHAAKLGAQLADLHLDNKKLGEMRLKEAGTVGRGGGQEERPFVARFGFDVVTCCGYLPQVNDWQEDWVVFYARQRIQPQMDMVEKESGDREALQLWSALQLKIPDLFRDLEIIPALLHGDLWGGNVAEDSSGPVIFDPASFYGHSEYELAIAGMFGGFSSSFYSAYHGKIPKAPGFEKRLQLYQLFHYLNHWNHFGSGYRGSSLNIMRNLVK
Sequence of Long-chain-fatty-acid--CoA ligase 1 (Homo sapiens) (P33121 whole entry): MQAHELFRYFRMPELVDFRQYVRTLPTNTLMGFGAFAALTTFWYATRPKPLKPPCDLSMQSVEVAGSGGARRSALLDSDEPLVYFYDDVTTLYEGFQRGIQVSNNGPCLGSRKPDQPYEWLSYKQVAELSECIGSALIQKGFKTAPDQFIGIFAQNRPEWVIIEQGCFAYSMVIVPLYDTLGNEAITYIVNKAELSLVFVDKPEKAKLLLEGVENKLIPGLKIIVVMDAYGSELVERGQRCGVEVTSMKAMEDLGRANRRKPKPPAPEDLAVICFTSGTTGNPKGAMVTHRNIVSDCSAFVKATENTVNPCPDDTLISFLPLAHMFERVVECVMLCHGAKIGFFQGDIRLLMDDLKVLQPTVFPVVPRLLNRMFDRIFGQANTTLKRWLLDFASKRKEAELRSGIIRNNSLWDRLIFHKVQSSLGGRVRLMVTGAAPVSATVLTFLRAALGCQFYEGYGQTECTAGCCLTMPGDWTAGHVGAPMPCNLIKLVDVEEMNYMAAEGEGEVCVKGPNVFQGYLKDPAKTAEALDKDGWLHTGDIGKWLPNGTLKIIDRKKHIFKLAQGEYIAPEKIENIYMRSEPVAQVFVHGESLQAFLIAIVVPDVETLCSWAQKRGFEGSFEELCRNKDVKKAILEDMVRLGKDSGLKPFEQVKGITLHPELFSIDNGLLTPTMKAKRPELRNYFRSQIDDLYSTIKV
Sequence of DNA replication licensing factor MCM4 (Homo sapiens) (P33991 whole entry): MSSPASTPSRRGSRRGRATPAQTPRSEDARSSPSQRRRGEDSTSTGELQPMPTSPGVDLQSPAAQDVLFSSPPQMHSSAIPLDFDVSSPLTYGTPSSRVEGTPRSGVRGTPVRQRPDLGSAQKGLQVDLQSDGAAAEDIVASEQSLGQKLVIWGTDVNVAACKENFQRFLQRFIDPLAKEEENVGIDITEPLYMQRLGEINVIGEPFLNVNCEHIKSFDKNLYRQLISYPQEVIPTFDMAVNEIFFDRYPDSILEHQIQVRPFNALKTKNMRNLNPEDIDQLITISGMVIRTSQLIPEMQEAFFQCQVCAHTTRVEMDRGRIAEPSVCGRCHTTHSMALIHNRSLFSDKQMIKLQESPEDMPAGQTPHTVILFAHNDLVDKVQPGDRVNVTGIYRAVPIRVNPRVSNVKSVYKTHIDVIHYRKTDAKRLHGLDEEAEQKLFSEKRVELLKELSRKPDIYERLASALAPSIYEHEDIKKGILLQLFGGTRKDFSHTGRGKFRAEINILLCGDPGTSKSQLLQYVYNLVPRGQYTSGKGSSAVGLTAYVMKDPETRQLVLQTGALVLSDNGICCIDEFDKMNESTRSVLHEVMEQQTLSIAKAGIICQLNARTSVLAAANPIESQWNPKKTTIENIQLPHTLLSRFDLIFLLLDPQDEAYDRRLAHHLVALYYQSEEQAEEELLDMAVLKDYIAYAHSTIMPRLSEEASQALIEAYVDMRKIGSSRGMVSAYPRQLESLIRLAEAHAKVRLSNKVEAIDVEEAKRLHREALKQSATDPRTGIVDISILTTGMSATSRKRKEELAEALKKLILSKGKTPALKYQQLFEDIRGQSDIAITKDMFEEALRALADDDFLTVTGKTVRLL
Sequence of Adenylyltransferase and sulfurtransferase MOCS3 (Homo sapiens) (O95396 whole entry): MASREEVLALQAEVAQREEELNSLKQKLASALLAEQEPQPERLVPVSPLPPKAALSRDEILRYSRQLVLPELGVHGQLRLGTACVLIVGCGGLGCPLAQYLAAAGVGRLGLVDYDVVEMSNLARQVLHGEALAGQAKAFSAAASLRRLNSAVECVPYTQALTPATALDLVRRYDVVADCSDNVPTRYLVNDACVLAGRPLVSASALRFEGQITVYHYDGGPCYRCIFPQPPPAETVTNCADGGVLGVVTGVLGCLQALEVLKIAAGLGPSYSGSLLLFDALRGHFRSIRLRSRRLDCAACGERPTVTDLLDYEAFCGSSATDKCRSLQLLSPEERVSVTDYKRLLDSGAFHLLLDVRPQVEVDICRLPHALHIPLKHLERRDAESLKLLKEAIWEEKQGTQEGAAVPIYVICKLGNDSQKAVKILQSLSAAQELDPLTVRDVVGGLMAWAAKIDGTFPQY
Sequence of Tubulin alpha-4A chain (Homo sapiens) (P68366 whole entry, looked up): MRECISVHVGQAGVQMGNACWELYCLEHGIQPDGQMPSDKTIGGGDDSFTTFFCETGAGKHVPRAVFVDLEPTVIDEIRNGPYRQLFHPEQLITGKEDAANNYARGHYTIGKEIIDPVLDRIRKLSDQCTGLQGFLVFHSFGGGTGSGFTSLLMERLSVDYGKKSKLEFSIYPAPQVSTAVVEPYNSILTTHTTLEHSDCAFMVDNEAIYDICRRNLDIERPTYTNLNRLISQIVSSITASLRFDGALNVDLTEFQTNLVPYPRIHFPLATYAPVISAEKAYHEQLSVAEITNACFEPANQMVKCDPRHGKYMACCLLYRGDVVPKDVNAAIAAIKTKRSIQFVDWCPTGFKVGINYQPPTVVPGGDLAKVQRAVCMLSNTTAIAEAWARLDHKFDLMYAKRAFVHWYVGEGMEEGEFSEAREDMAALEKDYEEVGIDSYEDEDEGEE
Sequence of Src substrate cortactin (Homo sapiens) (Q14247 whole entry): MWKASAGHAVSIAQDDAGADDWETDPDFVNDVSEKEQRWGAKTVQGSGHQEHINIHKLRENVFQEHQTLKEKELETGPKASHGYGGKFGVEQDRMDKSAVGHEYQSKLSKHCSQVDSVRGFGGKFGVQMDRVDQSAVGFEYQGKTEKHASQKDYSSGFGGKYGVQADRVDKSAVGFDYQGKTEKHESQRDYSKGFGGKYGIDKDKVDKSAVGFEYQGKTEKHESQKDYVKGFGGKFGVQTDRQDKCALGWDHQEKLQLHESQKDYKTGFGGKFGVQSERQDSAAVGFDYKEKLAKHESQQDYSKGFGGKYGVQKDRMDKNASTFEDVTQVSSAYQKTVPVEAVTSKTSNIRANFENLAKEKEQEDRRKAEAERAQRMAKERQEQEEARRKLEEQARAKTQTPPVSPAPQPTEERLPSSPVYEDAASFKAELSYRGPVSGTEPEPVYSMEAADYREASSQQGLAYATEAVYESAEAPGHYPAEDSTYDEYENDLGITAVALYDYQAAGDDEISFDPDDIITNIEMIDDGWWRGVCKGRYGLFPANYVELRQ
Sequence of DNA replication licensing factor MCM6 (Homo sapiens) (Q14566 whole entry): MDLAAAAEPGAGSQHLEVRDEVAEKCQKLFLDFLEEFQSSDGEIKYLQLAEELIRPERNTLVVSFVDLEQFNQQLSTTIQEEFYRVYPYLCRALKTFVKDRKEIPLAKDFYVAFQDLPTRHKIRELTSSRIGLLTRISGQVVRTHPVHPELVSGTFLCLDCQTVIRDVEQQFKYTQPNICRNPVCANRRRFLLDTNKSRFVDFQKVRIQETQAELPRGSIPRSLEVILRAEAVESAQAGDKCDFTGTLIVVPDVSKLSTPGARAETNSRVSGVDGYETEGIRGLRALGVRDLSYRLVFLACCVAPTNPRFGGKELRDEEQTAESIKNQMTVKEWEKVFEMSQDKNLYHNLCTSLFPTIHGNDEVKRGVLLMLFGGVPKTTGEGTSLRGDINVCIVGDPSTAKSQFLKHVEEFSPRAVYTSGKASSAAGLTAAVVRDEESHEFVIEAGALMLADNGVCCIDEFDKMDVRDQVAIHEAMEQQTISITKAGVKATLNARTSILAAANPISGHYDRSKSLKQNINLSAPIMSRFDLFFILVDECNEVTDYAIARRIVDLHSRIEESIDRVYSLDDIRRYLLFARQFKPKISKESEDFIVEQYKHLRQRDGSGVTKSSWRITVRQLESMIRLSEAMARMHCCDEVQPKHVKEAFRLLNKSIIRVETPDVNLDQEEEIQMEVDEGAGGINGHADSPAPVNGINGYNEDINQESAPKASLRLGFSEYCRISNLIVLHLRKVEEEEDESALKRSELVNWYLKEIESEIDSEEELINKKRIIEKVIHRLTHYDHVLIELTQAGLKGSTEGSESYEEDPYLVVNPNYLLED
Sequence of Acidic leucine-rich nuclear phosphoprotein 32 family member B (Homo sapiens) (Q92688 whole entry): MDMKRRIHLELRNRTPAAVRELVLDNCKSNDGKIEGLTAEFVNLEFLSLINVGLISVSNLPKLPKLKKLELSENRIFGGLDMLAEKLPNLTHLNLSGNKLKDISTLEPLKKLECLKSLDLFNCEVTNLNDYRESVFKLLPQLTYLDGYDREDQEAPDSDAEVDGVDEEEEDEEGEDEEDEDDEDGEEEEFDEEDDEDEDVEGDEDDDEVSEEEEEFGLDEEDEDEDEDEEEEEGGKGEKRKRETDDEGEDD
Sequence of Thymidylate kinase (Homo sapiens) (P23919 whole entry): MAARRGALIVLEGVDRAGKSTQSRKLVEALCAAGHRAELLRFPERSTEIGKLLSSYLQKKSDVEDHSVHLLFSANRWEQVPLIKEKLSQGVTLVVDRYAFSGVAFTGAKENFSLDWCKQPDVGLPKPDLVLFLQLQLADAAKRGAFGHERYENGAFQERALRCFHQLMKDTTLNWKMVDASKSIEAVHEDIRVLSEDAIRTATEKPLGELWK

Compound: C=CC(=O)Nc1ccccc1Nc1nc(Nc2ccc(N3CCN(C)CC3)cc2)ncc1Cl
inhibition [1]: 61%

Compound: COc1cc(O)c2c(c1)/C=C/C[C@H](O)[C@H](O)C(=O)/C=C\C[C@H](C)OC2=O
Activity [2]: 0.9%

Activity [3]: Active | Activity [4]: Active | Activity [5]: Active | Activity [6]: Active | Activity [7]: Active | Activity [8]: Active | Activity [9]: Active | Activity [10]: Active | Activity (Filamin-B (Homo sapiens)): Active | Activity [11]: Active | Activity [12]: Active | Activity [13]: Active | Activity [14]: Active | Activity [15]: Active | Activity [16]: Active | Activity [17]: Active | Activity [18]: Active | Activity [19]: Active | Activity [20]: Active | Activity [21]: Active | Activity [22]: Active | Activity [23]: Active | Activity [24]: Active | Activity (Vinculin (Homo sapiens)): Active
Compound: C=CC(=O)Nc1ccccc1Nc1nc(Nc2ccc(N3CCN(CCOCCOCCOCCNC(=O)CCCC[C@@H]4SC[C@@H]5NC(=O)N[C@@H]54)CC3)cc2)ncc1Cl
